Test system: MS2 coat protein
Assay: apparent Kd, MS2 coat protein; higher = weaker binding; RNA-MaP array; FMN 200 µM where present
Summary of the method: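 The apparent Kd is the median of filtered binding-curve fits, one per cluster, to green signal normalised to red-channel RNA signal and control-cluster median Fmax. The clusters were on Illumina sequencing chips, and stalled E. coli RNA polymerase had transcribed the designs on them. Titration used SNAP-549-labelled MS2 coat protein from 0.7 or 1.5 nM, doubling to 3 µM, without and then with constant ligand, in 100 mM Tris-HCl pH 7.5, 80 mM KCl, 4 mM MgCl2, BSA, DTT, yeast tRNA and Tween-20.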

[1] = designed as: ON switch for flavin mononucleotide, no ligand
[2] = ligand present: flavin mononucleotide, designed as: ON switch for flavin mononucleotide
[3] = designed as: OFF switch for flavin mononucleotide, no ligand
[4] = ligand present: flavin mononucleotide, designed as: OFF switch for flavin mononucleotide

Sequence | apparent Kd [1] [µM] | apparent Kd [2] [µM] | apparent Kd [3] [µM] | apparent Kd [4] [µM]
ACGUUAAUUCGAGGAUAUCGGUGAUAUAUAUUACGAGAAGGCGAUAAUUGUGAUAAACUUAUAGACAUGAGGAUCACCCAUGUA | 0.0421 | 0.0382 | – | –
GGGUACAUCGGAGGAUAUCAUGUAAAUACAUGAGGAUCACCCAUGUCGAUGGAGACAUCGCAGAUUGAGAAGGCCGAUGUACCG | 0.028 | 0.00526 | – | –
GCCGAUUAAGUGAGGAUAUACCUAUGGAUACAUAGGUAGAAGGCACAUGAGGAUCACCCAUGUUCCUCAUCGGC | – | – | 0.0168 | 0.132
GAUCCGUGGCUUUCGCUUUGUUCACAUGAGGAUCACCCAUGUAGAAGGUAGCGGUUGAAUUUCGCUGAGGAUAUACAUAGGUGC | – | – | 0.0134 | 0.0243
AGUAGAUCAGGAUAUACAUAAAUGAUAAUUAUGUACUUUUUACAUGAGGAUCACCCAUGUAGAAGGGAUCUACA | – | – | 0.0148 | 0.022
UCACGGGAUUGAGGAUAUAUAUUAAUUUUUACAAUAGAAGGCAAAUUGUUAGAUUAUUCACUAUACAUGAGGAUCACCCAUGUU | – | – | 0.0236 | 0.0217
GGGUACGUCGGAGGAUAUCAUGUAAAUACAUGAGGAUCACCCAUGUCGAUGGAGACAUCGGAGAUUGAGAAGGCCGAUGUACCG | 0.192 | 0.00889 | – | –
GUAAAUCAUGUAGGAUAUGCAUGGCGAAGCUACGCAGAAGGACAUGAGGAUCACCCAUGUCUCUCCGUCUGCGUACAGACGGAG | – | – | 0.0274 | 0.188
UCCUUGUCCUGAGGAUAUCCGUAGUGACCGAAAGGAGAAGGCAGGACAUGAGGAUCACCCAUGUACCCAGAAAACGUGCAGAGU | – | – | 0.0481 | 0.525
GCGGAUCUAGGAUAUACAUGAGGAUCACCCAUGUAAACUCUCUUGGAUGACUACUAUUGUAGAAGGAGAUAAGC | – | – | 0.0254 | 0.041
UUGGAGAUAGGAUAUACGAGGAGAGUUGAGGGAAGGUGAUGACAUGAGGAUCACCCAUGUAGAAGGAUCAGGAG | – | – | 0.144 | 0.0872
GUACGUGGACAGAAGGUGACAUGAGGAUCACCCAUGUUAGUUGAGGUACCAGCGAUCUGCGUGAUUGAGGAUAUGUCUGCGGGC | – | – | 0.0119 | 0.0138
UUGGUUACAUGAGGAUCACCCAUGUCUCAGGCCCUAUUUAGCAGAAGGCCAGCUGGGCUACGGAUGGAGGAUAUGCUUAUGGCC | 0.131 | 0.0296 | – | –
GGAUAGGACAGAGGAUAUACUUGCUAGAGAUACUAGCAAAAUUUCCUCACAUGAGGAUCACCCAUGUAGAAGGCUGUCCUAUCG | – | – | 0.00695 | 0.0545
UCAUUGUAAGGAUAUAAAAGCUCGCGGAAUUGCACGGGUUGUUAGAAGGUACAUGAGGAUCACCCAUGUUCCUA | – | – | 0.0171 | 0.0221
AUAUAUAGUGUGAGGAUAUGCUGGUCCUUGGAUCAGCAGAAGGCACAUGAGGAUCACCCAUGUAGUUAAAUAUA | – | – | 0.036 | 0.107
AGGAAGGGUGCUCCGGCGGGCCGAGCAGAAGGGUGAUUGGACAUGAGGAUCACCCAUGUAUAAACACAGGAUAUGCAAACGGGU | 0.305 | 0.0131 | – | –
ACUUCACAUGAGGAUCACCCAUGUCAGGCCGGACUAGGAUAUUAUCAUGCAGCGUAACCGUAAGAAGGAGUUGGAU | 0.0883 | 0.187 | – | –
AUGUAGUACGUAGGAUAUCAAUGAGGAUCACCCUGAGAAGGACGUGAGGACAUGAGGAUCACCCAUGUGGAUCACCCAUGUCAU | – | – | 0.173 | 0.142
GAUGCACAUGAGAAGGCGAUCAUGAAACAUGAUCGAGGAUAUCAUGUAAACAUGAGGAUCACCCAUGUAUGGGAAAAGUGCAUC | 0.119 | 0.0121 | – | –
CAGCGAAAGUAGAAGGUAUUAAUUAAAUUUAAAUAAGGAUAUACAUGAGGAUCACCCAUGUCCUUCAGCUGGAUAUAUAUUAAU | – | – | 0.0391 | 0.0291
GCUGCAUGCAGAGGAUAUAUAACAUGAGGAUCACCCAUGUAAAAUAUAUGGAUAAACCAGAUAGUAUAGAAGGCUGCAUGCAGC | – | – | 0.0229 | 0.0192
CCGGAAAUGAAGGAUAUAGGUGUCGAUAGACUCCUAGAAGGUCAUACAUGAGGAUCACCCAUGUGUCCUACCGG | – | – | 0.0157 | 0.0326
GACAUUGGCAAGAAGGCAAACAUGAGGAUCACCCAUGUUCUGUAUGUAUUUUGAGGAUAUUGCCAAUGUAUGUGGAUCACCCAA | – | – | 0.00891 | 0.0101
UGGUACUAGGGAGGAUAUGGGAAGAGACAUGAGGAUCACCCAUGUUUAAGAAUGCCGAGAGGCAACUAGAAGGCCCUAGUACCU | 0.0388 | 0.00742 | – | –
CCUCGACAUGAGGAUCACCCAUGUCAGGAUAUUGUGUUUUUGGUUUUUUACCUUUAGGCAAGAAGGGAUGUGUG | – | – | 0.016 | 0.0214
CCCUGAUUGAGAGGUAGGAGUGGUAGAAGGCGACCGGUGCCAGAUGACAUGAGGAUCACCCAUGUCGAGGAUAUACCACAGAAU | – | – | 0.0067 | 0.0122
UGCGGAAGAGGAUAUACGUAGAAAUAGAUUCAUGUAAAACUACAUGAGGAUCACCCAUGUAGAAGGCUUUCGCU | – | – | 0.0248 | 0.232

Sequence | apparent Kd [1] [µM] | apparent Kd [2] [µM] | apparent Kd [3] [µM] | apparent Kd [4] [µM]
CACAAGAAAGUCGAACCGCUAUCUAGAAGGACAACAUGACAACAUGAGGAUCACCCAUGUCAUAUGUAGGAUAUGGAUGGUGGG | – | – | 0.00894 | 0.00914
AGAAAACAUGAGGAUCACCCAUGUGAGGAUAUCGAUGUCCAAGUCCGGGUGCGGGACUCGAGAAGGCACUUGGG | – | – | 0.0559 | 0.055
GCCUGGACAGAGAAGGGCUACUCCAACCACAUGAGGAUCACCCAUGUUAGCAGGAUAUCUGGCAGGGCAUCCUCAAUUAUUAAA | 0.0916 | 0.0198 | – | –
ACCAUUUACUAAUUAUCUAUACAUGAGGAUCACCCAUGUUAUGAGGAUAUCAUCGUGAAACACGAUGAGAAGGUAUAGCAUUCG | – | – | 0.0181 | 0.0221
AUGGGUUAAGGAGGAUAUAGAGGGAGAAGUAAACAUGAGGAUCACCCAUGUAUUUAAUUAGUUUACUAGAAGGCUUGUGAUUGU | 0.0336 | 0.0415 | – | –
GUUCCACAUGAGGAUCACCCAUGUGAGGAUAUGGAUUCGCUGGCCGUAGCCAGUGGAUCCAGAAGGCGCAUGAU | – | – | 0.0399 | 0.153
AUCAGCUCGUCAGGAUAUACGUCACUGCGUCAGCAGUGUGGUAAGAUCACAUGAGGAUCACCCAUGUAGAAGGAACGAGCUGAU | – | – | 0.00841 | 0.0147
AAGUUUUUACAAGGAUAUCAAUUGUUUCUAAAUUCAACAUGAGGAUCACCCAUGUAACAAUGGAGUGAGAAGGUGUGUUGGCAA | 0.0868 | 0.141 | – | –
AAAUUGUGAGGAUAUCAGGUGUGCUAGCGUACUGGUACAUCUGAGAAGGCACAUGAGGAUCACCCAUGUUUCUU | – | – | 0.0161 | 0.0442
GUCCUACAUGAGGAUCACCCAUGUAAGGAUAUGCUAGCGGUCGGAAGACUGACUGCUAGCAGAAGGUACAUGAU | – | – | 0.015 | 0.0245
UUUUUAUUUGUAGGAUAUGGAGACAUGAGGAUCACCCAUGUAUGAUAAGAUAAAUUAUGAUGUGGCCAGAAGGAUAUUAUUUUU | 0.0871 | 0.119 | – | –
UCGGCCCAAGCACAUGAGGAUCACCCAUGUACCACGGCCACCAGAAGGGCAGGGAAGAGGGAUCUGCAGGAUAUGGGCACUAGC | 0.0144 | 0.0096 | – | –
GUUGUUUAUGUAGGAUAUGCGAGGCGAGCCUAAGCAGAAGGACAUGAGGAUCACCCAUGUAUUGCGGUCUGCGUUCAGAUCGCU | – | – | 0.0324 | 0.135
AGCCCGGGAGGAUAUCCAAUAUAUGACAUGAGGAUCACCCAUGUUUCCACUCGUACCUCCGGAGAAGGCCCGGCGA | – | – | 0.0197 | 0.0194
GUGGUCAGACAUGAGGAUCACCCAUGUGGAAUAAAUAAGGAGAAGGAUAUUCAAUAUAGGAUAUAGAAGAAGGUCUGGUUGGUG | 0.0737 | 0.0827 | – | –
UUGUGGUGCGUAGGAUAUCAUUGAGGGUCACCCUGAGAAGGACGUGAGGACAUGAGGAUCACCCAUGUGGAUCACCCAUGUCAU | – | – | 0.222 | 0.355
GUUCUUCCUGUGAGGAUAUCCAUGUGUCGGUUUGUGGAGAAGGUACAUGAGGAUCACCCAUGUCACCCGCGUUA | – | – | 0.0147 | 0.0177
AUGCCUUAUGUAGGAUAUGCAUAGCAUUGCUAUGCAGAAGGACAUGAGGAUCACCCAUGUAUGUAUUCCAUACAUAUCUGGCAU | – | – | 0.0295 | 0.343
UGUCCAUAGCAGAAGGCUAGAAAACAUGAGGAUCACCCAUGUCAAAAGACUAGAGGAUAUGCUAUGGACUAAGAGCGAAAGCUC | – | – | 0.00397 | 0.00381
CACCGUUAGCGAGGAUAUCGUACAUGAGGAUCACCCAUGUAAUAAAUGAGAAUUUCGGAUGUAUGCGAGAAGGCGCGAAUCGGC | – | – | 0.0529 | 0.0406
AAUAUGUUGCAGAAGGUUAUUUUUAUAACGAUCCACUUGACAUGAGGAUCACCCAUGUAAUUGAUGAAGGAUAUGCAAUAUAUU | – | – | 0.00669 | 0.00669
UUAAAUCAUGUAGGAUAUGCAUGGCGAAGCUACGCAGAAGGACAUGAGGAUCACCCAUGUUAUAGCGACCCAGUUCGGUUGCAA | – | – | 0.0943 | 0.23
GUUAACACAUGAGGAUAUGCUCGCAUUUCAAGAGCAGAAGGUAUGUCUAUAGACAUGAGGAUCACCCAUGUAUUUAUCAUUGAA | 0.274 | 0.0526 | – | –
AAAGUGUGAGGAUAUUCGUAGUACACGGAGACGUGUAUUACGGAGAAGGCACAUGAGGAUCACCCAUGUUCCUU | – | – | 0.0204 | 0.143
GUUUUUUGUCAUGUACAUGAGGAACAUGAGGAUCACCCAUGUAGAAGGAAUUUUUUUAAGUUUAGUUAGGAUAUACAUAUAUUG | – | – | 0.0506 | 0.0319
GUAUCGUAUGUGAGGAUAUAUUAAACCUUGGAUUUGUAGAAGGCACAUGAGGAUCACCCAUGUCCUAGUGGUCC | – | – | 0.0294 | 0.0333
CUUUUAUAAUAGAAGGUAGACUUCAUGAGGAUCACCCAUGUGUUGGUACUAAGGAUAUGUAAUAACAUGAGGAUCACCCAUGUU | 0.0158 | 0.0161 | – | –

From the EternaBench riboswitch data
